The text below walks through data of ChEMBL document CHEMBL3593210, “Pentamidine analogs as inhibitors of [(3)H]MK-801 and [(3)H]ifenprodil binding to rat brain NMDA receptors” (Bioorg Med Chem, 2015).

The structures appear in SMILES notation. A value given as a limit tells only on which side of the number the result lay.

The term IC50 denotes the point on the concentration scale where inhibition reaches its midpoint.

The target of assay [1] is Glutamate NMDA receptor (Rattus norvegicus) (UniProt P35439+Q00959+Q00960+Q00961+Q62645+Q8VHN2+Q9R1M7). Briefly: Ratio of IC50 for displacement of [3H]-MK-801 from rat cortical membranes NMDA receptor in presence of 30 uM spermine to IC50 for displacement of [3H]-MK-801 from rat cortical membranes NMDA receptor in absence of 30 spermine. The gist of the method: (§1)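 Membranes from rat frontoparietal cortex and hippocampus, prepared in 50 mM Tris acetate pH 7.0. 5 nM [3H]MK-801 was incubated with membranes (~1 mg wet tissue) for 3 h at 23 °C in 10 mM Tris acetate pH 7.0 with 10 µM glutamate and glycine, in triplicate, with or without 30 µM spermine. Compounds were tested at 3–4 concentrations. Nonspecific binding was set with 100 µM (S)-ketamine. Bound ligand was filtered and scintillation-counted. Spermine sensitivity = IC50 (with spermine)/IC50 (without).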
For orientation: Loss of bound radioactivity is the signal in a displacement assay; it reports binding, not function.

The target of assay [2] is Glutamate NMDA receptor. The assay is described as follows: Displacement of [3H]-MK-801 from rat cortical membranes NMDA receptor by beta counting analysis in presence of 30 uM spermine. A digest of the protocol:
as §1

Assay [3] has as its target Glutamate NMDA receptor. The assay is described as follows: Displacement of [3H]-ifenprodil from rat cortical membranes NMDA receptor by beta counting analysis in absence of spermine.
Assay [4] deals with Glutamate NMDA receptor. Briefly: Displacement of [3H]-MK-801 from rat cortical membranes NMDA receptor by beta counting analysis in absence of spermine. The gist of the method:
as §1

With `CCN(CCN(CC)c1ccc(C(=N)N)cc1)c1ccc(C(=N)N)cc1`, the Ratio IC50 in assay [1] was 11.8. Further, the 50% inhibitory concentration (IC50) was 13.8 µM in assay [2], 9.16 µM in assay [3] and 1.14 µM in assay [4].

Take `N=C(N)c1ccc(OCc2cccc(COc3ccc(C(=N)N)cc3)c2)cc1`: the Ratio IC50 in assay [1] is 9.04. In addition, the half-maximal inhibitory concentration (IC50) was found to be 6.7 µM in assay [2], 3.97 µM in assay [3] and 0.79 µM in assay [4].

On to `N=C(N)c1ccc(COc2ccccc2OCc2ccc(C(=N)N)cc2)cc1`, for which the Ratio IC50 in assay [1] worked out at 10.1. The values for the IC50 in assay [2], in assay [3] and in assay [4] were 18.4 µM, 7.29 µM and 2.19 µM, respectively.

`N=C(N)c1ccc(NCCNc2ccc(C(=N)N)cc2)cc1`: the Ratio IC50 in assay [1] came out at 30.2. The results for the concentration for half-maximal inhibition (IC50) in assay [2], in assay [3] and in assay [4] were 50.7 µM, 0.76 µM and 2.01 µM, respectively.

`N=C(N)c1ccc(OCc2ccc(COc3ccc(C(=N)N)cc3)cc2)cc1`: the Ratio IC50 in assay [1] worked out at 5.25. The results for the concentration for half-maximal inhibition (IC50) in assay [2], in assay [3] and in assay [4] were 25.7 µM, 10.8 µM and 5.24 µM, respectively.

Consider `CCN(CCNc1ccc(C(=N)N)cc1)c1ccc(C(=N)N)cc1`, for which the Ratio IC50 in assay [1] was 19.3. Further, the results for the half-maximal inhibitory concentration (IC50) in assay [2], in assay [3] and in assay [4] were 48.1 µM, 13 µM and 2.61 µM, respectively.

For `N=C(N)c1ccc(NC(=O)CCCC(=O)Nc2ccc(C(=N)N)cc2)cc1`, in assay [1], the Ratio IC50 is 2.81. The concentration for half-maximal inhibition (IC50) in assay [2] turned out to be 675 µM; in assay [3] it was 54.5 µM; in assay [4], 230 µM.

For the compound `N=C(N)c1ccc(NC(=O)c2cccc(C(=O)Nc3ccc(C(=N)N)cc3)n2)cc1`, the Ratio IC50 in assay [1] was found to be 1.22. The figures for the IC50 in assay [2], in assay [3] and in assay [4] were 70.9 µM, over 100 µM and 58.2 µM, respectively.
